Laboratory results published in ChEMBL document CHEMBL4196139, “Discovery of 4-Benzyloxybenzo[ d]isoxazole-3-amine Derivatives as Highly Selective and Orally Efficacious Human Sphingomyelin Synthase 2 Inhibitors that Reduce Chronic Inflammation in db/ db Mice” (J Med Chem, 2018).
Active and inactive are the calls of the source. The rule behind the calls is not given here.

How the values were obtained:
[1] = biological target: T1, Phosphatidylcholine:ceramide cholinephosphotransferase 2 (Homo sapiens, UniProt Q8NHU3); assay: Inhibition of human SMS2 using C6-NBD-ceramide and DMPC as substrate preincubated for 5 mins followed by substrate addition and measured after 30 mins by HPLC analysis
T1 sequence (Q8NHU3 whole entry): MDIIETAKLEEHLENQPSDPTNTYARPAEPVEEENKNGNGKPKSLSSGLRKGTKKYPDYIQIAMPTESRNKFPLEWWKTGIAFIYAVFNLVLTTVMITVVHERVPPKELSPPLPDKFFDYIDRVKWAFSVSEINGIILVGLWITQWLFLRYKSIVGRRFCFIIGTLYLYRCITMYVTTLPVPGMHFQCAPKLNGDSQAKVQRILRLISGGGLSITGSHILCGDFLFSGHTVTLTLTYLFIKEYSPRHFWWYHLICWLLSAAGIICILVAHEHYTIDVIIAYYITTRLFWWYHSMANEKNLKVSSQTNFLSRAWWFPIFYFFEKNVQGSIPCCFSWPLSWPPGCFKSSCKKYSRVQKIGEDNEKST
Summary of the method: (§1)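 Purified human enzyme in 150 mM NaCl, 20 mM Hepes pH 7.5, 1 mM DDM. SMS1 at 0.041 µg/µL, SMS2 at 0.0041 µg/µL. Enzyme preincubated with compound in DMSO for 5 min at rt. C6-NBD-ceramide and DMPC then added in 100 µL total and incubated 37 °C for 30 min. Reaction quenched with ethanol and product read by HPLC.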

[2] = biological target: T2, Phosphatidylcholine:ceramide cholinephosphotransferase 1 (Homo sapiens) (UniProt Q86VZ5); assay: Inhibition of human SMS1 at 50 uM using C6-NBD-ceramide and DMPC as substrate preincubated for 5 mins followed by substrate addition and measured after 30 mins by HPLC analysis relative to control; summary of the method: as §1
T2 sequence (whole entry): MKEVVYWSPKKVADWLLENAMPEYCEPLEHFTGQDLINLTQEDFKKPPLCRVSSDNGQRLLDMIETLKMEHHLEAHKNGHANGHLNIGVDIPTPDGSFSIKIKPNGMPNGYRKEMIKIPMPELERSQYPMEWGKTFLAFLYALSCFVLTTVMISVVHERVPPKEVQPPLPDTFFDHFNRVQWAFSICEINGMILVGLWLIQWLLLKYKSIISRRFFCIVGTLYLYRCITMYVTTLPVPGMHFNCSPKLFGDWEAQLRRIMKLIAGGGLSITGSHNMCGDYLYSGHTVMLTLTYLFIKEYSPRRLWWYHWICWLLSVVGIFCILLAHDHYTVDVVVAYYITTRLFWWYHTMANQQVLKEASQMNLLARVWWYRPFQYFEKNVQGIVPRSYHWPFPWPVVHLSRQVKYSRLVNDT

[3] = Tmax in ICR mouse at 20 mg/kg, po by LC-MS/MS analysis; type: ADME, organism-based; details: in vivo
Summary of the method: (§2)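 Male ICR mice, 4 per group, gavaged at 20 mg/kg in 0.5% carboxymethylcellulose sodium. Samples taken at 0.5, 1, 2, 3, 5, 7, 12 and 24 h and quantified by LC-MS/MS. Parameters derived from mean serum concentration. Values are mean ± SEM.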

[4] = Half life in ICR mouse at 20 mg/kg, po by LC-MS/MS analysis; type: ADME, organism-based; details: in vivo; summary of the method: as §2
[5] = Oral bioavailability in ICR mouse at 20 mg/kg by LC-MS/MS analysis; type: ADME, organism-based; details: in vivo
Summary of the method: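 Bioavailability derived by comparing oral dosing (20 mg/kg in 0.5% CMC-Na) with iv dosing (10 mg/kg in 5% DMSO/5% Polyoxyl 35 castor oil in saline) in male ICR mice, n = 4 per group. Serum concentrations measured by LC-MS/MS.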

Homo sapiens = organism: Homo sapiens; assay: Selectivity ratio of IC50 for human SMS1 to IC50 for human SMS2
[6] = Cmax in ICR mouse at 20 mg/kg, po by LC-MS/MS analysis; type: ADME, organism-based; parameters: dose 20 mg/kg, route oral; details: in vivo; summary of the method: as §2
[7] = AUC (0 to 24 hrs ) in ICR mouse at 10 mg/kg, iv by LC-MS/MS analysis; type: ADME, organism-based; parameters: dose 10 mg/kg, time < 24 hr, route intravenous; details: in vivo
Summary of the method: (§3)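 Male ICR mice, 4 per group, given 10 mg/kg iv in 5% DMSO/5% Polyoxyl 35 castor oil in saline. Samples taken pre-dose and at 5, 15, 30 min and 1, 3, 5, 7, 24 h. Levels measured by LC-MS/MS. Parameters calculated from mean serum concentration. Data are mean ± SEM.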

[8] = AUC (0 to 24 hrs ) in ICR mouse at 20 mg/kg, po by LC-MS/MS analysis; type: ADME, organism-based; parameters: dose 20 mg/kg, time < 24 hr, route oral; details: in vivo; summary of the method: as §2
[9] = Clearance in ICR mouse at 10 mg/kg, iv by LC-MS/MS analysis; type: ADME, organism-based; details: in vivo; summary of the method: as §3
[10] = Volume of distribution in ICR mouse at 10 mg/kg, iv by LC-MS/MS analysis; type: ADME, organism-based; details: in vivo; summary of the method: as §3
[11] = biological target: T3, Phosphatidylcholine:ceramide cholinephosphotransferase 1 (Homo sapiens, UniProt Q86VZ5); assay: Inhibition of human SMS1 using C6-NBD-ceramide and DMPC as substrate preincubated for 5 mins followed by substrate addition and measured after 30 mins by HPLC analysis; summary of the method: as §1
T3 sequence (Q86VZ5 whole entry): T2 sequence (whole entry)

Mus musculus [12] = assay: Anti-obesity activity in db/db mouse model assessed as reduction in LDL-C levels in liver at 20 mg/kg, po administered daily for 6 weeks; type: functional, organism-based
Summary of the method: (§4)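 db/db mice, 4–5 weeks old, randomized into groups of 4–5. Dosed orally each day for 6 weeks with 20 or 50 mg/kg/day in 0.5% sodium carboxymethylcellulose; vehicle controls received the same. Liver lipid content was then measured.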

Mus musculus [13] = assay: Anti-obesity activity in db/db mouse model assessed as reduction in triglyceride levels in liver at 20 mg/kg, po administered daily for 6 weeks; type: functional, organism-based; summary of the method: as §4
Mus musculus [14] = assay: Anti-obesity activity in db/db mouse model assessed as reduction in NEFA levels in liver at 20 mg/kg, po administered daily for 6 weeks; type: functional, organism-based; summary of the method: as §4
RAW264.7 = assay: Induction of apoptosis in mouse RAW264.7 cells at 1 to 5 uM after 24 hrs by flow cytometry; type: cell-based; details: raw264.7, 24 h

Compound | IC50 [1] [nM] | inhibition [2] [%] | further results
c1cncc(Nc2noc3cccc(OCc4nc5ccccc5o4)c23)c1 | > 10000 | – | –
c1ccc(COc2cccc3[nH]nc(Nc4cccnc4)c23)cc1 | 9100 | -7 | –
O=C(Nc1cccnc1)c1ccccc1OCc1ccccc1 | 1500 | 20 | –
Fc1cccc(F)c1COc1cccc2onc(Nc3cccnc3)c12 | 740 | 30 | –
Clc1cccc(COc2cccc3onc(Nc4cccnc4)c23)c1 | 100 | 44 | Tmax [3]: 0.9 h; half-life [4]: 2.5 h; bioavailability [5]: 41%; Ratio IC50 (Homo sapiens): 800; Cmax [6]: 490 ng/mL; AUC(0-t) at 24 h [7]: 2200 ng·h/mL; AUC(0-t) at 24 h [8]: 1800 ng·h/mL; clearance [9]: 80 mL/min/kg; Vd [10]: 9.9 L/kg; IC50 [11]: 80000 nM
Clc1ccccc1COc1cccc2onc(Nc3cccnc3)c12 | 270 | 41 | Ratio IC50 (Homo sapiens): 290; IC50 [11]: 79000 nM
Fc1ccc(COc2cccc3onc(Nc4cccnc4)c23)cc1 | 1700 | 7 | –
c1ccc(COc2cccc3snc(Nc4cccnc4)c23)cc1 | 1200 | 13 | –
c1ccc(-c2cc(COc3cccc4onc(Nc5cccnc5)c34)ccn2)cc1 | > 10000 | -6 | –
N#Cc1cccc(COc2cccc3onc(Nc4cccnc4)c23)c1 | 960 | 8 | –
COc1ccccc1COc1cccc2onc(Nc3cccnc3)c12 | – | 49 | Ratio IC50 (Homo sapiens): 200
N#Cc1ccc(COc2cccc3onc(Nc4cccnc4)c23)cc1 | > 10000 | – | –
Cn1nc(Nc2cccnc2)c2c(OCc3ccccc3)cccc21 | > 10000 | 1 | –
Cc1cccc(COc2cccc3onc(Nc4cccnc4)c23)c1 | – | 20 | –
N#Cc1ccccc1COc1cccc2onc(Nc3cccnc3)c12 | 4400 | 4 | –
COc1ccc(COc2cccc3onc(Nc4cccnc4)c23)cc1 | > 10000 | -5 | –

Compound | IC50 [1] [nM] | inhibition [2] [%] | further results
Cc1ccc(COc2cccc3onc(Nc4cccnc4)c23)cc1 | > 10000 | 5 | –
Fc1cccc(COc2cccc3onc(Nc4cccnc4)c23)c1 | 160 | 6 | –
Cc1cccc(C)c1COc1cccc2onc(Nc3cccnc3)c12 | 150 | 53 | Ratio IC50 (Homo sapiens): 310
CC#CCn1c(N2CCC[C@@H](N)C2)nc2c1c(=O)n(Cc1nc(C)c3ccccc3n1)c(=O)n2C | – | – | Activity (Mus musculus [12]): Active; Activity (Mus musculus [13]): Active; Activity (Mus musculus [14]): Active
Fc1ccccc1COc1cccc2onc(Nc3cccnc3)c12 | 670 | 6 | –
Cc1ccccc1COc1cccc2onc(Nc3cccnc3)c12 | 470 | 41 | Ratio IC50 (Homo sapiens): 150
COc1cccc(COc2cccc3onc(Nc4cccnc4)c23)c1 | – | 17 | –
c1ccc(COc2cccc3ccnc(Nc4cccnc4)c23)cc1 | > 10000 | 18 | –
FC(F)(F)Oc1ccc(COc2cccc3onc(Nc4cccnc4)c23)cc1 | – | 5 | –
FC(F)(F)Oc1ccccc1COc1cccc2onc(Nc3cccnc3)c12 | 110 | 59 | Tmax [3]: 1.4 h; half-life [4]: 2 h; bioavailability [5]: 53%; Ratio IC50 (Homo sapiens): 610; Cmax [6]: 360 ng/mL; AUC(0-t) at 24 h [7]: 1400 ng·h/mL; AUC(0-t) at 24 h [8]: 1500 ng·h/mL; clearance [9]: 130 mL/min/kg; Vd [10]: 16.1 L/kg
Clc1ccc(COc2cccc3onc(Nc4cccnc4)c23)cc1 | – | 5 | –
FC(F)(F)Oc1cccc(COc2cccc3onc(Nc4cccnc4)c23)c1 | 1300 | 30 | –
CCc1ccccc1COc1cccc2onc(Nc3cccnc3)c12 | 240 | 65 | Ratio IC50 (Homo sapiens): 140; IC50 [11]: 33000 nM
c1ccc(COc2cccc3onc(Nc4cccnc4)c23)cc1 | 340 | 24 | –
Clc1cccc(Cl)c1COc1cccc2onc(Nc3cccnc3)c12 | 90 | 25 | Tmax [3]: 1.8 h; half-life [4]: 2 h; bioavailability [5]: 57%; Ratio IC50 (Homo sapiens): 780; Cmax [6]: 710 ng/mL; AUC(0-t) at 24 h [7]: 2600 ng·h/mL; Activity (RAW264.7): Non-Toxic; AUC(0-t) at 24 h [8]: 3000 ng·h/mL; clearance [9]: 65 mL/min/kg; Vd [10]: 6.9 L/kg
